From PubChem BioAssay
An excerpt weighted towards active compounds, which were near 1.2% of everything screened.
procasp7 counter: procaspase-7 activators, primary screen, counter-screen for procaspase-3 activator project, biochemical, absorbance, HTS, human; activation, % at 8.5 µM; Caspase-7 (Homo sapiens), P55210; actives 0.093% (n = 330,000); recombinant procaspase-7, Ac-DEVD-pNA absorbance 405 nm; D23A/D198A/D206A triple mutant, cannot self-cleave; scale: DMSO 0, 5 µM enzyme 100;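 active means percent activation above the screen-wide mean plus 3 SD, cut at about 25% in these data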
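System: Uncleavable procaspase-7 mutant enzyme; Amount: 2 µM procaspase-7 mutant as dispensed; Schedule: 1 h compound preincubation, 2 h substrate cleavage, 25 °C; Measured by: 405 nm absorbance of p-nitroaniline; Evaluation: percent activation from buffer-corrected 0–120 min absorbance change; Control set: low DMSO alone, high DMSO plus 5 µM PC-7.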
IDE inh: human IDE inhibitors in live cells, primary screen, fluorescence polarization, HEK cells, FAbetaB substrate | Insulin-degrading enzyme (Homo sapiens), P14735 | FAbetaB cleavage | inhibition, % at 5.59 µM | actives 0.41% (n = 320,000);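 active means percent inhibition above the average of all tested compounds plus 3 SD, set per screening campaign, cut at about 16% in these data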;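 further: IDE supplied by intact live HEK cells; FP after avidin binding of uncleaved biotin substrate so inhibition keeps polarization high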
Target sequence (P14735 whole entry, looked up): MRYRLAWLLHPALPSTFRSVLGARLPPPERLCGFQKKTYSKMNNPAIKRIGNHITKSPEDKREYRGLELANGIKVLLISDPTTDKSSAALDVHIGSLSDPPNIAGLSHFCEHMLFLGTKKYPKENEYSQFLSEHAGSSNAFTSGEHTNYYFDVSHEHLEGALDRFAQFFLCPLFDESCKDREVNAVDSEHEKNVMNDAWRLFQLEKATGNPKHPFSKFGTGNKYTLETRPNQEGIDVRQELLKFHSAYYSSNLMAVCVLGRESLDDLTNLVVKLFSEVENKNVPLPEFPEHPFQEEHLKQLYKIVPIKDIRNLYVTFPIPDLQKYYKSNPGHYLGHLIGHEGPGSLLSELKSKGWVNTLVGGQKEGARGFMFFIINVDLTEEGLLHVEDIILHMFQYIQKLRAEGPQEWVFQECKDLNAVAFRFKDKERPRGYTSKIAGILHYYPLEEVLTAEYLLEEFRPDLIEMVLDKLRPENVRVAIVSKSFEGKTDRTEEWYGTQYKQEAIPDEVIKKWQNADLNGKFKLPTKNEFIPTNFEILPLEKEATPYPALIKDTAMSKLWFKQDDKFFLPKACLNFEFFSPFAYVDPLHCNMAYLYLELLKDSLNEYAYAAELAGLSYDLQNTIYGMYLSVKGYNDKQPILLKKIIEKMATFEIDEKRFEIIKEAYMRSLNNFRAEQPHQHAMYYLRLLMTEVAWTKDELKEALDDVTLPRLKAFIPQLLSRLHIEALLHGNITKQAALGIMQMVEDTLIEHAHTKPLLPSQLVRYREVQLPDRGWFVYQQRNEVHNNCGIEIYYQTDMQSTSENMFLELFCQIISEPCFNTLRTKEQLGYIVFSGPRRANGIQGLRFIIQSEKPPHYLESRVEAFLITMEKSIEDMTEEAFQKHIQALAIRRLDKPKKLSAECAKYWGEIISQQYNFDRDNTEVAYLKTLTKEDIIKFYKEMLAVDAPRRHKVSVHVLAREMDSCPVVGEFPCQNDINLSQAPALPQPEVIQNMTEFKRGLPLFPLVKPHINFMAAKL
proCasp3 act: activators of human procaspase-3 D3A mutant, primary screen, biochemical, absorbance, PC-3 D3A mutant, single concentration | activation, % at 8.5 µM | actives 0.11% (n = 330,000) | Caspase-3 (Homo sapiens), P42574 | recombinant procaspase-3 D3A, Ac-DEVD-pNA absorbance 405 nm;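 active means activation above the mean of all tested compounds plus 3 SD, cut at about 21% in these data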
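Assay system – Procaspase-3 D3A mutant · Benchmarks – DMSO low control, extra-enzyme high control · Technique – 405 nm absorbance of p-nitroaniline, reads at 0 and 120 min · Doses – 8.5 µM nominal · Measure – % activation between DMSO and enzyme-spiked controls · Also added – Ac-DEVD-pNA chromogenic peptide substrate · Schedule – 1 h compound preincubation, 2 h substrate hydrolysis at 25 °C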
TPT1 inhibitor: Candida albicans TPT1 enzyme inhibitors, primary screen, biochemical, fluorescence polarization; tRNA 2'-phosphotransferase TPT1 (Candida albicans SC5314); recombinant caTPT1, FP RNA substrate dephosphorylation; inhibition, % at 5 µM; actives 0.81% (n = 300,000);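 active means inhibition above the mean of all tested compounds plus 3 SD, set per screening campaign, cut at about 24% in these data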
IDE cell activ: human IDE activators in live cells, primary screen, fluorescence polarization, HEK cells, FAbeta-B substrate; actives 0.073% (n = 340,000); activation, % at 5.96 µM; Insulin-degrading enzyme (Homo sapiens), P14735; FAbeta-B cleavage; 0% vehicle, 100% cell-free pure enzyme wells;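 active means activation above the mean of all tested compounds plus 3 SD, set per screening campaign, cut at about 17% in these data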
caTPT1 confirm: Candida albicans TPT1 inhibitors, confirmation, biochemical, fluorescence polarization, triplicate; shares compounds with TPT1 inhibitor; recombinant caTPT1, RNase T1 coupled; inhibition, % at 5 µM; actives 74% (n = 2,400); AID 2149, 2009;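 active means inhibition above the primary screen limit, the mean inhibition of all tested compounds plus 3 SD, cut at about 25% in these data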
RNase T1 counter: RNase T1 inhibitors, counter-screen for TPT1 inhibitor project, biochemical, fluorescence polarization. inhibition, % at 5 µM. RNase T1 cleavage, 1536-well. actives 83% (n = 2,400). shares compounds with TPT1 inhibitor. AID 2153, 2009;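 active means inhibition above the solvent-only control well mean plus 3 SD, limit set per screening run, cut at about 23% in these data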;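 further: inhibitors block cleavage so intact labeled substrate keeps polarization high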
Numbers stand for hits; i = inactive; nt = not tested or not shown.

SMILES | procasp7 counter | IDE inh | proCasp3 act | TPT1 inhibitor | IDE cell activ | caTPT1 confirm | RNase T1 counter
COc1cc(C2C(C#N)=C(N)OC3=C2C(=O)CC(C)(C)C3)ccc1OCCN1CCOCC1 (stereo not drawn) | i | i | i | i | i | nt | nt
CC(O)C(NS(=O)(=O)c1ccc2ccccc2c1)C(=O)OCC(=O)Nc1ccccc1OC(F)F (stereo not drawn) | nt | nt | nt | nt | i | nt | nt
NC(=O)C1CCN(c2nc(-c3cccc(Cl)c3)cs2)CC1 | i | i | i | nt | i | nt | nt
CC(=O)Nc1sc2c(c1-c1nc3ccccc3s1)CCN(C(C)C)C2 | i | i | i | 43 | i | 47 | 53
C/C(=N\Nc1ccc([N+](=O)[O-])cc1)c1ccco1 | i | i | i | 48 | i | 56 | 69
CCN(CC(=O)NCc1cccs1)C(=O)c1cccc(S(=O)(=O)N2CC(C)OC(C)C2)c1 (stereo not drawn) | i | i | i | nt | i | nt | nt
COc1cccc(C(=O)Nc2cccc(-c3ccc4nncn4n3)c2)c1OC | i | i | i | i | i | nt | nt
Cn1cccc1/C=C1/SC(=S)N(CC(=O)O)C1=O | i | i | i | 89 | i | 110 | 120
Cc1cc(C)n(CC(O)Cn2c(C)c(C)c3ccccc32)n1 (stereo not drawn) | i | i | i | 46.4 | i | i | i
COCC1CCCCN1C(=O)c1cccc(OC2CCN(C(=O)C3CC3)CC2)c1 (stereo not drawn) | i | i | i | i | i | nt | nt
CC(=O)c1ccc(C(=O)Nc2sc3c(c2C(N)=O)CCN(Cc2ccccc2)C3)cc1 | i | i | i | 132 | i | 140 | 141
Cc1c(Cl)c(C(=O)N2CCCC2)nn1C | i | i | i | i | i | nt | nt
Cc1ccc(Oc2cc([N+](=O)[O-])cc3c2C(=O)Nc2ccccc2O3)cc1 | i | i | i | 24 | i | 36 | 46
CCN(CC)c1ccc(/C=C2\NC(=O)NC2=O)cc1 | i | i | i | 27 | i | 36 | 50
C#CCSc1nc2[nH]ncc2c(=O)[nH]1 | i | i | i | 33 | i | i | i
O=C1S/C(=C/c2ccc(N3CCOCC3)o2)C(=O)N1Cc1ccc(F)cc1 | i | i | i | 136 | i | 163 | 162
O=C1ON=C(c2ccccc2)/C1=C\c1ccco1 | i | i | i | i | i | nt | nt
O=C(C1=C(O)C(=O)N(CCN2CCOCC2)C1c1cccs1)c1cc2ccccc2o1 (stereo not drawn) | i | i | i | 55 | i | i | i
COc1cccc(/C=C/C(=O)c2c(O)cc(C)oc2=O)c1O | i | i | i | 32.6 | i | i | i
O=c1sc2ccccc2c(=O)n1Cc1ccccc1F | i | i | i | i | i | nt | nt
Cc1ccc(C(=O)NCC(c2ccc(F)cc2)N2CCOCC2)cc1 (stereo not drawn) | i | i | i | i | i | nt | nt
O=C(c1cccc(C(=O)N2CCN(c3ccccc3F)CC2)c1)N1CCN(c2ccccc2F)CC1 | i | i | i | i | i | nt | nt
Cc1nc2sc(C(=O)Nc3ccccc3Cc3ccccc3)c(C)c2c(=O)[nH]1 | i | i | i | i | i | nt | nt
N=C1/C(=C/c2coc3ccccc3c2=O)C(=O)N=C2SC(c3ccco3)=NN12 | i | i | i | 59 | nt | 88 | 97
O=C(c1ccco1)N1CCN(Cc2nnnn2C2CCCCC2)CC1 | i | i | i | i | i | nt | nt
SMILES | procasp7 counter | IDE inh | proCasp3 act | TPT1 inhibitor | IDE cell activ | caTPT1 confirm | RNase T1 counter
CN(C)CCNC(=O)/C(=C/c1ccc(-c2ccc(Cl)cc2)o1)NC(=O)c1ccccc1 | i | i | i | 41 | i | i | i
COc1cc(/C=C2\C(=O)ON=C2c2ccccc2)cc(Cl)c1O | i | i | i | 35 | i | 123 | 128
CC(C)(C)c1ccc(C(=O)NNc2cc(N3CCCCC3)nc(N3CCCCC3)n2)cc1 | i | i | i | 45 | i | i | i
O=C(CNC(=O)C1CCCCC1)NCc1ccco1 | i | i | i | i | i | nt | nt
Cc1cccc(N2CCN(C(=O)c3ccc4c(c3)NC(=O)C(CSCc3cccc(F)c3)N4)CC2C)c1 (stereo not drawn) | i | i | i | 97.5 | i | 98.8 | 109.8
CCOCC(=O)Nc1ccc([N+](=O)[O-])cc1OC | i | i | i | 36 | i | i | i
N=C1/C(=C\c2coc3ccc(O)cc3c2=O)C(=O)N=C2SC=CN12 | i | i | i | 65 | i | 67 | 76
CC(C)N1CCc2c(sc(NC(=O)c3ccc4ccccc4c3)c2C(N)=O)C1 | i | i | i | 96 | i | 90 | 96
Nc1c(Cl)cc2c(c1Oc1ccccc1)C(=O)c1ccccc1C2=O | i | i | i | 25 | i | 30 | 41
N#C/C(C(=O)N1CCOCC1)=C1/SC(Cc2ccccc2)C(=O)N1c1ccccc1 (stereo not drawn) | i | i | i | i | i | nt | nt
COc1cc(OC)cc(C(=O)NCC(=O)N2CC=C(c3ccccc3)CC2)c1 | nt | nt | nt | nt | i | nt | nt
CC(C(=O)O)N(c1ccccc1Cl)S(C)(=O)=O (stereo not drawn) | i | i | i | i | i | nt | nt
NC(=O)c1c(NC(=O)C2c3ccccc3Oc3ccccc32)sc2c1CCCCC2 | i | i | i | 27 | i | i | 22
C/C(=N\Nc1ccc([N+](=O)[O-])cc1)c1ccc(N)cc1 | i | i | i | 37 | i | 34 | 46
COc1ccccc1OCC(=O)NNC(=O)Nc1ccc(Cl)cc1 | i | i | i | i | i | nt | nt
Cc1ccccc1NC(=O)CN1CCN(C(=O)c2ccco2)CC1 | i | i | i | i | i | nt | nt
CN(Cc1ccon1)C(=O)C1CCN(C2CCN(CCCc3ccccc3)CC2)CC1 | nt | nt | nt | nt | i | nt | nt
Cc1ccc(NC(=O)CN2C(=O)S/C(=C\c3cccn3C)C2=O)cc1 | i | i | i | i | i | nt | nt
CN1CCc2c(sc(/N=C/c3cc(Cl)ccc3O)c2C#N)C1 | i | i | i | 27 | i | 28 | 38
COc1ccccc1/C=C/C1NC(=O)NC(C)=C1C(=O)OC(C)C (stereo not drawn) | i | i | i | i | i | nt | nt
Cc1cccc2cc(/C=N/Nc3ccc(C(=O)O)cc3)c(Cl)nc12 | i | i | i | 25 | i | 42 | 54
Cc1nc2cc(Cl)c(Cl)cc2n1-c1ccccn1 | i | i | i | i | i | nt | nt
